# Measured values as given in ChEMBL document CHEMBL1130012 (J Med Chem, 1997).
# Assays:
# Rattus norvegicus [1] = species on record: Rattus norvegicus; assay: The Biodistribution of the antagonistic compound in male wistar rats, after 15 minutes of injection in the trachea expressed as (body weight-corrected) uptake value; assay type: organism-based; settings: in vivo, 0.25 h
# Rattus norvegicus [2] = assay: The Biodistribution of the antagonistic compound along with pretreated atropine (2.5 mg/kg) in male wistar rats after 15 minutes of injection in the pancreas expressed as (body weight-corrected) uptake value; assay type: organism-based; settings: in vivo, 0.25 h
# Procedure, shortened: (§1)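 Same protocol, except the pretreatment was saline containing atropine (0.5 mg/0.5 mL; 2.5 mg/kg) given i.v. 1 min before tail-vein injection of the radioligand (1.85-2.78 MBq in 0.4 mL saline) into pentobarbital-anaesthetized (60 mg/kg) male Wistar rats (240 g). Tissues removed at 15 min and counted ex vivo. Uptake is body-weight-corrected DAR = (cpm/g tissue)/(cpm injected/g body weight).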
# Rattus norvegicus [3] = assay: The Biodistribution of the antagonistic compound along with pretreated atropine (2.5 mg/kg) in male wistar rats after 15 minutes of injection in the plasma expressed as (body weight-corrected) uptake value; assay type: organism-based; settings: in vivo, 0.25 h; procedure, shortened: as §1
# Rattus norvegicus [4] = assay: The Biodistribution of the antagonistic compound along with pretreated atropine (2.5 mg/kg) in male wistar rats after 15 minutes of injection in the red blood cells expressed as (body weight-corrected) uptake value; Below limit of detection; assay type: organism-based; settings: in vivo, 0.25 h; procedure, shortened: as §1
# Rattus norvegicus [5] = assay: The Biodistribution of the antagonistic compound along with pretreated atropine (2.5 mg/kg) in male wistar rats after 15 minutes of injection in the spleen expressed as (body weight-corrected) uptake value; assay type: organism-based; settings: in vivo, 0.25 h; procedure, shortened: as §1
# Rattus norvegicus [6] = assay: The Biodistribution of the antagonistic compound along with pretreated atropine (2.5 mg/kg) in male wistar rats after 15 minutes of injection in the submandibular gland expressed as (body weight-corrected) uptake value; assay type: organism-based; settings: in vivo, 0.25 h; procedure, shortened: as §1
# Rattus norvegicus [7] = assay: The Biodistribution of the antagonistic compound along with pretreated atropine (2.5 mg/kg) in male wistar rats after 15 minutes of injection in the testes expressed as (body weight-corrected) uptake value; assay type: organism-based, Testis; settings: in vivo, 0.25 h; procedure, shortened: as §1
# Rattus norvegicus [8] = assay: The Biodistribution of the antagonistic compound along with pretreated atropine (2.5 mg/kg) in male wistar rats after 15 minutes of injection in the trachea expressed as (body weight-corrected) uptake value; assay type: organism-based; settings: in vivo, 0.25 h; procedure, shortened: as §1
# Rattus norvegicus [9] = species on record: Rattus norvegicus; assay: The Biodistribution of the antagonistic compound in male wistar rats, after 15 minutes of injection in the bladder expressed as (body weight-corrected) uptake value; assay type: organism-based, Urinary bladder/Urine; settings: in vivo, 0.25 h
# Rattus norvegicus [10] = species on record: Rattus norvegicus; assay: The Biodistribution of the antagonistic compound in male wistar rats, after 15 minutes of injection in the cerebellum expressed as (body weight-corrected) uptake value; Below limit of detection; assay type: organism-based; settings: in vivo, 0.25 h
# Rattus norvegicus [11] = species on record: Rattus norvegicus; assay: The Biodistribution of the antagonistic compound in male wistar rats, after 15 minutes of injection in the cortex expressed as (body weight-corrected) uptake value; Below limit of detection; assay type: organism-based; settings: in vivo, 0.25 h
# Rattus norvegicus [12] = species on record: Rattus norvegicus; assay: The Biodistribution of the antagonistic compound in male wistar rats, after 15 minutes of injection in the fat; assay type: organism-based; settings: in vivo, 0.25 h
# Rattus norvegicus [13] = species on record: Rattus norvegicus; assay: The Biodistribution of the antagonistic compound in male wistar rats, after 15 minutes of injection in the heart expressed as (body weight-corrected) uptake value; assay type: organism-based; settings: in vivo, 0.25 h
# Rattus norvegicus [14] = species on record: Rattus norvegicus; assay: The Biodistribution of the antagonistic compound in male wistar rats, after 15 minutes of injection in the intestine expressed as (body weight-corrected) uptake value; assay type: organism-based; settings: in vivo, 0.25 h
# Rattus norvegicus [15] = species on record: Rattus norvegicus; assay: The Biodistribution of the antagonistic compound in male wistar rats, after 15 minutes of injection in the kidney expressed as (body weight-corrected) uptake value; assay type: organism-based; settings: in vivo, 0.25 h
# Rattus norvegicus [16] = species on record: Rattus norvegicus; assay: The Biodistribution of the antagonistic compound in male wistar rats, after 15 minutes of injection in the lung expressed as (body weight-corrected) uptake value; assay type: organism-based; settings: in vivo, 0.25 h
# Rattus norvegicus [17] = species on record: Rattus norvegicus; assay: The Biodistribution of the antagonistic compound in male wistar rats, after 15 minutes of injection in the muscle expressed as (body weight-corrected) uptake value; assay type: organism-based, Muscle tissue; settings: in vivo, 0.25 h
# Rattus norvegicus [18] = species on record: Rattus norvegicus; assay: The Biodistribution of the antagonistic compound in male wistar rats, after 15 minutes of injection in the pancreas expressed as (body weight-corrected) uptake value; assay type: organism-based; settings: in vivo, 0.25 h
# Rattus norvegicus [19] = species on record: Rattus norvegicus; assay: The Biodistribution of the antagonistic compound in male wistar rats, after 15 minutes of injection in the plasma expressed as (body weight-corrected) uptake value; assay type: organism-based; settings: in vivo, 0.25 h
# Rattus norvegicus [20] = assay: The Biodistribution of the antagonistic compound along with pretreated atropine (2.5 mg/kg) in male wistar rats after 15 minutes of injection in the bladder; assay type: organism-based, Urinary bladder/Urine; settings: in vivo, 0.25 h; procedure, shortened: as §1
# Rattus norvegicus [21] = assay: The Biodistribution of the antagonistic compound along with pretreated atropine (2.5 mg/kg) in male wistar rats after 15 minutes of injection in the cerebellum; Below limit of detection; assay type: organism-based; settings: in vivo, 0.25 h; procedure, shortened: as §1
# Rattus norvegicus [22] = assay: The Biodistribution of the antagonistic compound along with pretreated atropine (2.5 mg/kg) in male wistar rats after 15 minutes of injection in the cortex expressed as (body weight-corrected) uptake value; Below limit of detection; assay type: organism-based; settings: in vivo, 0.25 h; procedure, shortened: as §1
# Rattus norvegicus [23] = assay: The Biodistribution of the antagonistic compound along with pretreated atropine (2.5 mg/kg) in male wistar rats after 15 minutes of injection in the fat expressed as (body weight-corrected) uptake value; assay type: organism-based, Adipose tissue; settings: in vivo, 0.25 h; procedure, shortened: as §1
# Rattus norvegicus [24] = assay: The Biodistribution of the antagonistic compound along with pretreated atropine (2.5 mg/kg) in male wistar rats after 15 minutes of injection in the heart expressed as (body weight-corrected) uptake value; assay type: organism-based; settings: in vivo, 0.25 h; procedure, shortened: as §1
# Rattus norvegicus [25] = species on record: Rattus norvegicus; assay: The Biodistribution of the antagonistic compound in male wistar rats, after 15 minutes of injection in the red blood cells expressed as (body weight-corrected) uptake value; Below limit of detection; assay type: organism-based; settings: in vivo, 0.25 h
# Rattus norvegicus [26] = species on record: Rattus norvegicus; assay: The Biodistribution of the antagonistic compound in male wistar rats, after 15 minutes of injection in the spleen; assay type: organism-based; settings: in vivo, 0.25 h
# Rattus norvegicus [27] = species on record: Rattus norvegicus; assay: The Biodistribution of the antagonistic compound in male wistar rats, after 15 minutes of injection in the stomach expressed as (body weight-corrected) uptake value; assay type: organism-based; settings: in vivo, 0.25 h
# Rattus norvegicus [28] = species on record: Rattus norvegicus; assay: The Biodistribution of the antagonistic compound in male wistar rats, after 15 minutes of injection in the submandibular gland expressed as (body weight-corrected) uptake value; assay type: organism-based; settings: in vivo, 0.25 h
# Rattus norvegicus [29] = species on record: Rattus norvegicus; assay: The Biodistribution of the antagonistic compound in male wistar rats, after 15 minutes of injection in the testes expressed as (body weight-corrected) uptake value; assay type: organism-based, Testis; settings: in vivo, 0.25 h
# Rattus norvegicus [30] = assay: The Biodistribution of the antagonistic compound along with pretreated atropine (2.5 mg/kg) in male wistar rats after 15 minutes of injection in the intestine expressed as (body weight-corrected) uptake value; assay type: organism-based; settings: in vivo, 0.25 h; procedure, shortened: as §1
# Rattus norvegicus [31] = assay: The Biodistribution of the antagonistic compound along with pretreated atropine (2.5 mg/kg) in male wistar rats after 15 minutes of injection in the kidney expressed as (body weight-corrected) uptake value; assay type: organism-based; settings: in vivo, 0.25 h; procedure, shortened: as §1
# Rattus norvegicus [32] = assay: The Biodistribution of the antagonistic compound along with pretreated atropine (2.5 mg/kg) in male wistar rats after 15 minutes of injection in the liver expressed as (body weight-corrected) uptake value; assay type: organism-based; settings: in vivo, 0.25 h; procedure, shortened: as §1
# Rattus norvegicus [33] = assay: The Biodistribution of the antagonistic compound along with pretreated atropine (2.5 mg/kg) in male wistar rats after 15 minutes of injection in the lung expressed as (body weight-corrected) uptake value; assay type: organism-based; settings: in vivo, 0.25 h; procedure, shortened: as §1
# Rattus norvegicus [34] = assay: The Biodistribution of the antagonistic compound along with pretreated atropine (2.5 mg/kg) in male wistar rats after 15 minutes of injection in the muscle expressed as (body weight-corrected) uptake value; assay type: organism-based, Muscle tissue; settings: in vivo, 0.25 h; procedure, shortened: as §1
# [35] = molecular target: T1, Muscarinic acetylcholine receptor M2 (Rattus norvegicus, UniProt P10980); assay: Binding affinity towards rat Muscarinic acetylcholine receptor M2 was determined
# T1 sequence (P10980 whole entry): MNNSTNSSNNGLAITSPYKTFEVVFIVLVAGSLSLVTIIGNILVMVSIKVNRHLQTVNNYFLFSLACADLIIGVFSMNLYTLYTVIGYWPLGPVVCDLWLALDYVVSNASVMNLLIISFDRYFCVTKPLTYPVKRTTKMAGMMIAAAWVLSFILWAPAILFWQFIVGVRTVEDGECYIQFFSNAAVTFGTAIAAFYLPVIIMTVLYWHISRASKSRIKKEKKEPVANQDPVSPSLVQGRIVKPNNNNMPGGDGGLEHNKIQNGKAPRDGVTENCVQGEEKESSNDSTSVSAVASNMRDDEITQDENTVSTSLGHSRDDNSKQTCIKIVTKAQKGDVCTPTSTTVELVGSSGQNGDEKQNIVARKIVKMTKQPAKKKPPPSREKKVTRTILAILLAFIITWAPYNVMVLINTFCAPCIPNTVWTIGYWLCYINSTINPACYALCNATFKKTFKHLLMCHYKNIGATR
# [36] = molecular target: T2, Muscarinic acetylcholine receptor M1 (Bos taurus, UniProt Q8WMX0); assay type: cell membranes, Brain, Membrane
# T2 sequence (Q8WMX0 whole entry): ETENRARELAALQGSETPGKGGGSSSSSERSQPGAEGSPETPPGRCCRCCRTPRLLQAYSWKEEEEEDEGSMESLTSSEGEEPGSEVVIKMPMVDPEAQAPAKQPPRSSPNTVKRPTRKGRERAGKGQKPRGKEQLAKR
# [37] = molecular target: T3, Muscarinic acetylcholine receptor M1 (Rattus norvegicus, UniProt P08482); assay: Binding affinity towards rat Muscarinic acetylcholine receptor M1 was determined
# T3 sequence (P08482 whole entry): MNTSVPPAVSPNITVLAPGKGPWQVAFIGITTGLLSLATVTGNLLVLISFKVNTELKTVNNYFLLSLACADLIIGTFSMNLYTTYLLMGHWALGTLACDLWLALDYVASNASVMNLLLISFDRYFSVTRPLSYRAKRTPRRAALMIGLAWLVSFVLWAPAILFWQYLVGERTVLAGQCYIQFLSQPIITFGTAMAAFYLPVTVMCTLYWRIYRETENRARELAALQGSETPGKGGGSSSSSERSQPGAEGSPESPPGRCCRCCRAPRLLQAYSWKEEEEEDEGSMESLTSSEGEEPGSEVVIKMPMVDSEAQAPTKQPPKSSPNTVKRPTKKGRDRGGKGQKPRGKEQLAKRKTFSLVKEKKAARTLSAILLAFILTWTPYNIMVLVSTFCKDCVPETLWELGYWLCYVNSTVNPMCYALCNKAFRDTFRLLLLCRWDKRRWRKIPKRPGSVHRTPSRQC
# Rattus norvegicus [38] = species on record: Rattus norvegicus; assay: The Biodistribution of the antagonistic compound in male wistar rats, after 15 minutes of injection in the liver expressed as (body weight-corrected) uptake value; assay type: organism-based; settings: in vivo, 0.25 h
# Rattus norvegicus [39] = assay: The Biodistribution of the antagonistic compound along with pretreated atropine (2.5 mg/kg) in male wistar rats after 15 minutes of injection in the stomach expressed as (body weight-corrected) uptake value; assay type: organism-based; settings: in vivo, 0.25 h; procedure, shortened: as §1
structure (smiles),measurement,setting,value
C[N+]1(C)CCC(OC(=O)[C@](O)(c2ccccc2)C2CCCCC2)CC1.[I-],Uptake value,Rattus norvegicus [1],0.89
same,Uptake value,Rattus norvegicus [2],0.35
same,Uptake value,Rattus norvegicus [3],0.19
same,Uptake value,Rattus norvegicus [4],Not Active
same,Uptake value,Rattus norvegicus [5],0.12
same,Uptake value,Rattus norvegicus [6],0.23
same,Uptake value,Rattus norvegicus [7],0.16
same,Uptake value,Rattus norvegicus [8],0.26
same,Uptake value,Rattus norvegicus [9],4.68
same,Uptake value,Rattus norvegicus [10],Not Active
same,Uptake value,Rattus norvegicus [11],Not Active
same,Uptake value,Rattus norvegicus [12],0.1
same,Uptake value,Rattus norvegicus [13],12.78
same,Uptake value,Rattus norvegicus [14],6.08
same,Uptake value,Rattus norvegicus [15],2.75
same,Uptake value,Rattus norvegicus [16],1.03
same,Uptake value,Rattus norvegicus [17],0.07
same,Uptake value,Rattus norvegicus [18],2.85
same,Uptake value,Rattus norvegicus [19],0.1
same,Uptake value,Rattus norvegicus [20],5.92
same,Uptake value,Rattus norvegicus [21],Not Active
same,Uptake value,Rattus norvegicus [22],Not Active
same,Uptake value,Rattus norvegicus [23],0.37
same,Uptake value,Rattus norvegicus [24],0.12
same,Uptake value,Rattus norvegicus [25],Not Active
same,Uptake value,Rattus norvegicus [26],1.23
same,Uptake value,Rattus norvegicus [27],2.76
same,Uptake value,Rattus norvegicus [28],2.64
same,Uptake value,Rattus norvegicus [29],0.12
same,Uptake value,Rattus norvegicus [30],0.97
same,Uptake value,Rattus norvegicus [31],4.32
same,Uptake value,Rattus norvegicus [32],9.41
same,Uptake value,Rattus norvegicus [33],0.11
same,Uptake value,Rattus norvegicus [34],0.07
same,Ki,[35],0.21 nM
same,Ki,[36],0.02 nM
same,Ki,[37],0.01 nM
same,Uptake value,Rattus norvegicus [38],5.42
same,Uptake value,Rattus norvegicus [39],0.22
